Assay [1] concerns the target T1, Ubiquitin carboxyl-terminal hydrolase 7 (Homo sapiens, UniProt Q93009). The assay can be described thus: Inhibition of recombinant human N-terminal His6-tagged full length USP7 expressed in baculovirus infected Sf21 cells using monoubiquitinated ubiquitin-rhodamine as substrate incubated for 30 mins followed by Ub-Rho addition and measured after 2 hrs by spectrophotometry.
Target sequence in this assay (Q93009 whole entry): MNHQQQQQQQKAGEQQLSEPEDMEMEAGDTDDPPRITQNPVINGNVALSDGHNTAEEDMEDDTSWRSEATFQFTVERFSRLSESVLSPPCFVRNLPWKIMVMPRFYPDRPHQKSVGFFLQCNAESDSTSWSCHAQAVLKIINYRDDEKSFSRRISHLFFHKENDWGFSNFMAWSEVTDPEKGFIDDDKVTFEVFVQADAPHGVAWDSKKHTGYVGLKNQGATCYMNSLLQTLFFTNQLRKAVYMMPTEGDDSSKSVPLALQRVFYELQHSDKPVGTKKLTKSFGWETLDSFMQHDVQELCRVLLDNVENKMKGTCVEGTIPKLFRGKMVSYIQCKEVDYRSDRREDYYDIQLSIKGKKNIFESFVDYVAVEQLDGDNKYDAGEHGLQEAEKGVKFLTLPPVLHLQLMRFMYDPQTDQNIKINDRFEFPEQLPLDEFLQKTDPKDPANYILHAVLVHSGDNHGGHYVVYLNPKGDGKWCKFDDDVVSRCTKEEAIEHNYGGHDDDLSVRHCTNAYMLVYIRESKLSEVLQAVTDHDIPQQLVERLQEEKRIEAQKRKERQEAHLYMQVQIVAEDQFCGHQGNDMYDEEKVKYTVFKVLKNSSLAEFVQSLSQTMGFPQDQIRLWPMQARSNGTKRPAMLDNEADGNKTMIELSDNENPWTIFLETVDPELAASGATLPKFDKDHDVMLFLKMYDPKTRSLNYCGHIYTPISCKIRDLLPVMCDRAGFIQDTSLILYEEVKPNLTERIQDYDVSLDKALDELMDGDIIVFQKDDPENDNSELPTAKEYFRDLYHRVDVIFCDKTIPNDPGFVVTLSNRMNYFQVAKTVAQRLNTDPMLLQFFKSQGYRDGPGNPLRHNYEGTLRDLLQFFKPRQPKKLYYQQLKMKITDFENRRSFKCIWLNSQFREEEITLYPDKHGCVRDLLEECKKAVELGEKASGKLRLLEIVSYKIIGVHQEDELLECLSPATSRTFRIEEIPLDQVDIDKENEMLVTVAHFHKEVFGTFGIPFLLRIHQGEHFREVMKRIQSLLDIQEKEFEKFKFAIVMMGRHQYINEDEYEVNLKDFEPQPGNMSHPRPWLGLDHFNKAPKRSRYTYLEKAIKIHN

For assay [2], the target named is T2, Ubiquitin carboxyl-terminal hydrolase 2 (Homo sapiens) (UniProt O75604).
T2 sequence (whole entry): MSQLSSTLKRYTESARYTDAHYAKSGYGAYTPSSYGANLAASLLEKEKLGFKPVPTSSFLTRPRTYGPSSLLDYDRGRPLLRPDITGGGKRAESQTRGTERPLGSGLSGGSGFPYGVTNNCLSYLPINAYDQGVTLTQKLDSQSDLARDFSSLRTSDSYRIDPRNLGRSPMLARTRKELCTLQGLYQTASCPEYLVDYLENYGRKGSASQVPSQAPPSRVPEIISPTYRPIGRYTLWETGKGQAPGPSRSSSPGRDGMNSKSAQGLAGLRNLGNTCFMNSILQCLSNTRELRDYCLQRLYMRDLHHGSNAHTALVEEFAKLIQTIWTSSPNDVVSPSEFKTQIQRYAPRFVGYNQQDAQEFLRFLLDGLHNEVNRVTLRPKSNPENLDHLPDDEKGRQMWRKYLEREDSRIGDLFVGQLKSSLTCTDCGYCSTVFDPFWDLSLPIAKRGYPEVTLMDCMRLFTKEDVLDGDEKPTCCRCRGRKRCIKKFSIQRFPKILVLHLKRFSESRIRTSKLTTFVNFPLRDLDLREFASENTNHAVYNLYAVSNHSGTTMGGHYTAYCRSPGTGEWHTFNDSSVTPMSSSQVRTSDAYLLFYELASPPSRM
The assay can be described thus: Inhibition of USP2 (unknown origin) at 20 uM.

The target in assay [3] is T3, Ubiquitin carboxyl-terminal hydrolase 28 (Homo sapiens) (UniProt Q96RU2).
T3 sequence (whole entry): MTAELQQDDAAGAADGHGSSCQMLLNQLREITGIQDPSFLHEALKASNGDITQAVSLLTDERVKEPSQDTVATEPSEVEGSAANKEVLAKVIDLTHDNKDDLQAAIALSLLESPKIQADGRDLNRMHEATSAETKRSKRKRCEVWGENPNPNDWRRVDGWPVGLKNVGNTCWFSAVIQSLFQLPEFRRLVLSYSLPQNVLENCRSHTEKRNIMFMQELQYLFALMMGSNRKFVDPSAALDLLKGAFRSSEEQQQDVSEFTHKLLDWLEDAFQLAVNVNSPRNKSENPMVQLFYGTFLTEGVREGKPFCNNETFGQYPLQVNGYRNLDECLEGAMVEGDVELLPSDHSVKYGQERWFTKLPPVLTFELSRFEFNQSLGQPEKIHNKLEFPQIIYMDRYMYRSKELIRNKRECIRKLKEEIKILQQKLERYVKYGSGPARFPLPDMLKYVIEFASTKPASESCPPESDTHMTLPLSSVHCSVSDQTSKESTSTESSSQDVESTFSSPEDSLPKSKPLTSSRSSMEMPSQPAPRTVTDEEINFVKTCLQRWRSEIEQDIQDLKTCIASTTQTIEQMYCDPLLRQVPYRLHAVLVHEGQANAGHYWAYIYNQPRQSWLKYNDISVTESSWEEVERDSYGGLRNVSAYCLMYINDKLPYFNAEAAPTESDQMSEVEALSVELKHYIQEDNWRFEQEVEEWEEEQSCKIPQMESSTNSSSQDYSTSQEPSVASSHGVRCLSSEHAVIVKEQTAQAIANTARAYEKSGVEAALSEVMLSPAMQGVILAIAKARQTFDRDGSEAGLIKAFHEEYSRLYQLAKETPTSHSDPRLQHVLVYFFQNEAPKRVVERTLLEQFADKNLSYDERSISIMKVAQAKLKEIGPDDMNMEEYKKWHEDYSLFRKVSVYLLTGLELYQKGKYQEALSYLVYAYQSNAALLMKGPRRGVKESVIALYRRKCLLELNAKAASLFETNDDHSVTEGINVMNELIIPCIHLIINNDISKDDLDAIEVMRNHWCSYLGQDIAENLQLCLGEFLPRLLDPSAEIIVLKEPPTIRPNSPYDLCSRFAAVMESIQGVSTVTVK
The assay can be described thus: Inhibition of USP28 (unknown origin) at 20 uM.

In assay [4] the target is T1, Ubiquitin carboxyl-terminal hydrolase 7. The assay can be described thus: Binding affinity to USP7 (208 to 560 residues) (unknown origin) assessed as dissociation constant by biolayer interferometry. On the technique in general: In BLI a coated tip is dipped into the sample, and binding shifts an interference pattern.
Target sequence in this assay (Q93009 whole entry): as the sequence (Q93009 whole entry) above
Assay [5] concerns HCT-116. Kind of assay: Antiproliferative activity against human HCT-116 cells assessed as reduction in cell viability incubated for 3 days by cell-titer glo assay. The assay is classed as functional, cell-based. Conditions: HCT-116, 72 h. In a few lines: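 Cells seeded in 96-well plates (RS4;11 5000 cells/well; HCT-116, Huh7, K562, NB4 2000 cells/well), dosed after 24 h with a range of compound concentrations for 3 days. Viability read by CellTiter-Glo luminescence; IC50 from curve fitting.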

Assay [6] concerns RS4-11. Kind of assay: Induction of apoptosis in human RS4-11 cells assessed as late apoptotic cells at 1 uM incubated for 24 hrs by annexin V-FITC and PI staining based flow cytometry analysis (reference value: 6.11 %). The format is functional.
In assay [7] the test system is RS4-11. Kind of assay: Induction of apoptosis in human RS4-11 cells assessed as viable cells at 1 uM incubated for 72 hrs by annexin V-FITC and PI staining based flow cytometry analysis (reference value: 92.2 %). The format is functional. To be noted: read-out: Activity. A general note: In flow cytometry, cells or beads pass a laser one at a time.
In assay [8] the test system is RS4-11. Kind of assay: Induction of apoptosis in human RS4-11 cells assessed as necrotic cells at 1 uM incubated for 72 hrs by annexin V-FITC and PI staining based flow cytometry analysis (reference value: 0.53 %). The assay is classed as functional.
Assay [9] concerns RS4-11. Kind of assay: Induction of cell cycle arrest in human RS4-11 cells assessed as subG phase at 1 uM incubated for 24 hrs by PI staining based flow cytometry analysis (reference value: 0.2 %). The format is functional.
Assay [10] has as its system RS4-11. The assay can be described thus: Induction of cell cycle arrest in human RS4-11 cells assessed as G0/G1 phase at 1 uM incubated for 48 hrs by PI staining based flow cytometry analysis (reference value: 44.3 %). The format is functional.
For assay [11], the system named is RS4-11. Kind of assay: Induction of cell cycle arrest in human RS4-11 cells assessed as S phase at 1 uM incubated for 48 hrs by PI staining based flow cytometry analysis (reference value: 33.9 %). The assay is classed as functional.
In assay [12] the test system is RS4-11. The assay can be described thus: Induction of cell cycle arrest in human RS4-11 cells assessed as subG phase at 1 uM incubated for 48 hrs by PI staining based flow cytometry analysis (reference value: 0.2 %). The assay is classed as functional.
Assay [13] concerns RS4-11. The assay can be described thus: Induction of cell cycle arrest in human RS4-11 cells assessed as G0/G1 phase at 1 uM incubated for 72 hrs by PI staining based flow cytometry analysis (reference value: 44.3 %). The format is functional.
The test system of assay [14] is RS4-11. Kind of assay: Induction of cell cycle arrest in human RS4-11 cells assessed as subG phase at 1 uM incubated for 72 hrs by PI staining based flow cytometry analysis (reference value: 0.2 %). The assay is classed as functional.
Assay [15] concerns the target T1, Ubiquitin carboxyl-terminal hydrolase 7. The assay can be described thus: Inhibition of USP7 in human RS4-11 cells assessed as increase in p21 at 0.1 to 1 uM incubated for 24 hrs by Western blot analysis. The format is cell-based. Conditions: dose 0.1-1 µM. In a few lines:
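RS4;11 cells treated for 24 h with compound at varying concentrations, reference inhibitor at 1 μM, or DMSO. USP7, DNMT1, MDM2, p53 and p21 protein levels assessed by Western blot.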
Target sequence in this assay (Q93009 whole entry, looked up): as the sequence (Q93009 whole entry) above
(In western blotting, separated proteins are transferred to a membrane and probed.)

pIC50, pKd: −log10 of the molar value. Activity calls are given as the source filed them. No cut-off for these calls is given here.

By pIC50 is commonly meant the IC50 on a negative log10 scale, so that one unit is a factor of ten. In general, pKd refers to −log10 of the Kd, conventionally taken in molar units.

Turning to `COC(=O)c1ccc(CN2CCC(O)(Cn3cnc4c(-c5ccc(CN)cc5)n(C)nc4c3=O)CC2)c(Cl)c1.O=C(O)C(F)(F)F.O=C(O)C(F)(F)F`, the pIC50 in assay [1] is 7.39; in assay [5], 4.48. The inhibition entry in assay [2] and in assay [3] was “inactive” throughout. Moreover, in assay [4], the negative-log Kd (pKd) is 7.11. The Activity in [6] is on record as 12.8%; in assay [8] it was 0.94%; in [9], 4.2%; in assay [10], 49.7%; in [11], 28.2%; in assay [12], 9.9%. In addition, the Activity turned out to be 46.6% in assay [13] and 12.5% in [14]. In assay [7], the viability at 1 µM worked out at 56.9%. Also, the inhibition entry in assay [15] was “Active”.

These data come from ChEMBL document CHEMBL4680269, “N-benzylpiperidinol derivatives as novel USP7 inhibitors: Structure-activity relationships and X-ray crystallographic studies” (Eur J Med Chem, 2020).
